The source of these data is ChEMBL document CHEMBL4138056, “T- and B-cell immunosuppressive activity of novel α-santonin analogs with humoral and cellular immune response in Balb/c mice” (Medchemcomm, 2017).

The test system of series [1] is B-cell line. Description: Immunostimulant activity in Balb/c mouse B cells assessed as induction of LPS-induced cell proliferation at 1 uM after 48 hrs by MTT assay relative to control. It is filed as cell-based. In outline: (§1)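 Balb/c spleen single-cell suspension, RBCs lysed with tris-ammonium chloride, viability by trypan blue; 1×10^6 cells/mL stimulated with LPS (10 μg/mL) for B cells, test agent 1, 10 or 100 μM, 48 h at 37 °C, 5% CO2. MTT 4 h, DMSO solubilization, OD 540 nm; % change vs mitogen control; triplicate, three separate experiments.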
(In general: Tetrazolium dyes change colour on reduction, which living cells bring about.)

The subject of series [2] is Murine T-cell line. Description: Cytotoxicity against Balb/c mouse T cells assessed as decrease in cell survival at 10 uM by MTT assay. It is filed as cell-based. The procedure, abridged: (§2)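 Balb/c splenocytes (RBC lysed with tris-ammonium chloride, trypan blue viability) seeded at 1×10^6 cells/mL with Con A or LPS (10 μg/mL each) and test agent at 1, 10 or 100 μM for 48 h at 37 °C, 5% CO2; MTT added for 4 h, formazan dissolved in DMSO, OD 540 nm. Cytotoxicity scored +/−; triplicate, three separate experiments.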

For series [3], the system named is B-cell line. The series can be described thus: Immunosuppressive activity in Balb/c mouse B cells assessed as inhibition of LPS-induced cell proliferation at 10 uM after 48 hrs by MTT assay relative to control. It is filed as functional. The procedure, abridged: as §1
Series [4] deals with B-cell line. The series can be described thus: Cytotoxicity against Balb/c mouse B cells assessed as decrease cell survival at 1 uM by MTT assay. It is filed as cell-based. In outline:
as §2

Series [5] concerns Murine T-cell line. The series can be described thus: Cytotoxicity against Balb/c mouse T cells assessed as decrease in cell survival at 1 uM by MTT assay. The format is cell-based. The procedure, abridged:
as §2

Series [6] has as its system B-cell line. The series can be described thus: Immunosuppressive activity in Balb/c mouse B cells assessed as inhibition of LPS-induced cell proliferation at 100 uM after 48 hrs by MTT assay relative to control. It is filed as functional. The procedure, abridged:
as §1

The test system of series [7] is Murine T-cell line. Description: Immunosuppressive activity in Balb/c mouse T cells assessed as inhibition of ConA-induced cell proliferation at 10 uM after 48 hrs by MTT assay relative to control.
Series [8] has as its system Murine T-cell line. The series can be described thus: Immunosuppressive activity in Balb/c mouse T cells assessed as inhibition of ConA-induced cell proliferation at 1 uM after 48 hrs by MTT assay relative to control.
The subject of series [9] is B-cell line. Description: Cytotoxicity against Balb/c mouse B cells assessed as decrease cell survival at 10 uM by MTT assay. It is filed as cell-based. In outline:
as §2

For series [10], the system named is Murine T-cell line. Description: Immunosuppressive activity in Balb/c mouse T cells assessed as inhibition of ConA-induced cell proliferation at 100 uM after 48 hrs by MTT assay relative to control.
For series [11], the system named is Murine T-cell line. Description: Cytotoxicity against Balb/c mouse T cells assessed as decrease in cell survival at 100 uM by MTT assay. The format is cell-based. The procedure, abridged:
as §2

For series [12], the system named is B-cell line. The series can be described thus: Cytotoxicity against Balb/c mouse B cells assessed as decrease cell survival at 100 uM by MTT assay. It is filed as cell-based. In outline:
as §2

The test system of series [13] is B-cell line. Description: Immunosuppressive activity in Balb/c mouse B cells assessed as inhibition of LPS-induced cell proliferation at 1 uM after 48 hrs by MTT assay relative to control. It is filed as functional. In outline:
as §1

Series [14] relates to Mus musculus. The series can be described thus: Inhibition of delayed-type hypersensitivity reaction in Balb/c mouse assessed as decrease in sheep RBC-induced footpad thickness at 25 mg/kg, po qd administered 6 consecutive days followed by sheep RBC challenge measured after 24 to 48 hrs by spheromicrometer relative to control. The format is functional. The procedure, abridged:
(§3)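 Female Balb/c mice, groups of six, SRBC-immunized; oral dosing starting 2 h after SRBC, then once daily. Six days later baseline left hind footpad thickness read by spheromicrometer, then intradermal footpad challenge with 20 μL of 5×10^9 SRBC/mL; thickness re-measured at 24 and 48 h versus control group.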

Series [15] concerns Mus musculus. The series can be described thus: Inhibition of humoral immune response in Balb/c mouse assessed as decrease in sheep RBC hemagglutination at 6.25 mg/kg, po qd administered 6 consecutive days measured on day 7 by micro titration method relative to control. The note with it: 168 h. The format is functional. The procedure, abridged: (§4)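 Female Balb/c mice, groups of six, immunized with SRBC and dosed orally; blood taken on day 7 for primary antibody titre, hemagglutination titre determined by modified microtitration; suppression versus control group.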

For series [16], the system named is Mus musculus. The series can be described thus: Inhibition of delayed-type hypersensitivity reaction in Balb/c mouse assessed as decrease in sheep RBC-induced footpad thickness at 12.5 mg/kg, po qd administered 6 consecutive days followed by sheep RBC challenge measured after 24 to 48 hrs by spheromicrometer relative to control. It is filed as functional. The procedure, abridged: as §3

Series [17] concerns Mus musculus. The series can be described thus: Inhibition of humoral immune response in Balb/c mouse assessed as decrease in sheep RBC hemagglutination at 25 mg/kg, po qd administered 6 consecutive days measured on day 7 by micro titration method relative to control. It is filed as functional. The note with it: 168 h. In outline: as §4
Series [18] relates to Murine T-cell line. The series can be described thus: Immunostimulant activity in Balb/c mouse T cells assessed as induction of ConA-induced cell proliferation at 10 uM after 48 hrs by MTT assay relative to control.

One may read the inhibition as the share of the control response that was lost under treatment. For the compound `Cc1cc(OC(=O)C(C)C)c(C)c2c1CC[C@H]1[C@H](C)C(=O)O[C@@H]21`, the Activity in the series with B-cell line [1] is listed as 20.83%; in the series with Murine T-cell line [2], “Non-Toxic”; with B-cell line [4], “Non-Toxic”; in the series with Murine T-cell line [5], “Non-Toxic”; in the series with B-cell line [9] it was “Non-Toxic”; in the series with Murine T-cell line [11] it was “Non-Toxic”. Also, in the series with B-cell line [12], the Activity result is recorded as “Non-Toxic”. Also, the inhibition at 10 µM amounted to 33.3% with B-cell line [3] and 61.5% in the series on Murine T-cell line [7]. The inhibition at 100 µM was 52.1% with B-cell line [6] and 73.2% in the series with Murine T-cell line [10]. Besides, the inhibition at 1 µM in the series with Murine T-cell line [8] is 53.3%.

The inhibition in vivo is the relative decrease from the control value, in per cent. As for `Cc1cc(OC(=O)C(C)(C)C)c(C)c2c1CC[C@H]1[C@H](C)C(=O)O[C@@H]21`, the inhibition at 1 µM with B-cell line [13] worked out at 48.7%; in the series with Murine T-cell line [8], 35.1%. The inhibition in vivo at 25 mg/kg stood at 35% with Mus musculus [14] and 41% in the series on Mus musculus [17]. Moreover, the inhibition in vivo at 6.25 mg/kg in the series with Mus musculus [15] was 28%. For the same compound, the Activity result in the series on Murine T-cell line [2], in the series with B-cell line [4], in the series with Murine T-cell line [5], with B-cell line [9], with Murine T-cell line [11] and in the series with B-cell line [12] was “Non-Toxic” each time. The inhibition at 10 µM is 66% in the series with B-cell line [3] and 58.1% in the series with Murine T-cell line [7]. Further, the inhibition in vivo at 12.5 mg/kg with Mus musculus [16] is 30%. For the same compound, the inhibition at 100 µM in the series with B-cell line [6] came out at 80.5%; with Murine T-cell line [10], 75%.

For `CC1=C2[C@H]3OC(=O)[C@@H](C)[C@@H]3CC[C@@]2(C)C=CC1=O` [SANTONIN], the inhibition at 1 µM in the series on B-cell line [13] was determined as 19%; in the series with Murine T-cell line [8], 35.4%. Also, the Activity result in the series with Murine T-cell line [2] is listed as “Non-Toxic”; with Murine T-cell line [18], 3.55%; in the series with B-cell line [4] it was “Non-Toxic”; in the series on Murine T-cell line [5] it was “Non-Toxic”; with B-cell line [9], “Non-Toxic”; in the series on Murine T-cell line [11], “Non-Toxic”. The Activity entry with B-cell line [12] is “Non-Toxic”. In addition, the inhibition at 10 µM in the series with B-cell line [3] came to 27.1%. In addition, the figures for the inhibition at 100 µM in the series on B-cell line [6] and in the series on Murine T-cell line [10] were 33.2% and 8.16%, respectively.
